In the library only some 2% were active in any assay of this set; here they are far more common.
TPT1 inh – inhibitors of Candida albicans tRNA 2'-phosphotransferase TPT1 | recombinant caTPT1, FP RNA substrate dephosphorylation | inhibition, % at 5 µM | hit rate 0.81% among 300,000 | AID 1962;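 active = inhibition above the mean of all tested compounds plus 3 SD, set per screening campaign, cut at about 24% in these data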;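 note: plate controls were DMSO alone for no effect and ferristatin control at 100 nM for full effect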
Rpn11 inh – blocks the human proteasome subunit Rpn11. O00487. human 26S proteasome, Ub4-pepOG fluorescence polarization; 20S core pre-blocked with epoxomicin. inhibition, % at 20 µM. hit rate 0.59% among 360,000. AID 588493;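 active = inhibition at 20 µM, scaled to each plate's controls, above about 33%, limit read from the data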
SENP1 inh – SENP1 (human) catalytic domain inhibition; recombinant SENP1 catalytic domain, CyPet-SUMO1-YPet FRET cleavage; inhibition, % at 10 µM; hit rate 0.21% among 360,000; AID 624204;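 active = inhibition at least 30% at 10 µM, raw YFP signal under a set limit, fluorescence ratio 0.5 to 1.5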;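 note: 0% = enzyme with DMSO and 100% = no enzyme wells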
Target sequence (Q9P0U3 419-644 limits assumed): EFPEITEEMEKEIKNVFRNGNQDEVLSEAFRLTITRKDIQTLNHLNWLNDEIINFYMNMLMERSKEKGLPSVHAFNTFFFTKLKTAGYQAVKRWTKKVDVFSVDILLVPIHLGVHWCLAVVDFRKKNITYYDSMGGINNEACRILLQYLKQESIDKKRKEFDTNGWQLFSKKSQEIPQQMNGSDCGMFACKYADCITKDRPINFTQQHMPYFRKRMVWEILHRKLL
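Compound: 10 µM single point, 0.5% DMSO; Test system: hSENP1 catalytic domain, recombinant; Timing: 50 min reaction at room temperature; Technique: FRET, CFP and YFP emission; Control set: no-enzyme wells low, DMSO-plus-enzyme wells high control.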
CSN inh – blocks human CSN-mediated cullin deneddylation; hit rate 0.38% among 360,000; Purified CSN, SCF-Nedd8-OG deneddylation, fluorescence polarization; inhibition, % at 12.5 µM; Q92905;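 active = pattern-corrected inhibition above about 35%, with an unprinted fluorescence ratio check between 0.5 and 1.5, limit read from the data, passing the limit was not always enough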;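 note: 0% = enzyme with substrate and 100% = substrate without enzyme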
Target sequence (Q92905 whole entry, looked up, one chain of several): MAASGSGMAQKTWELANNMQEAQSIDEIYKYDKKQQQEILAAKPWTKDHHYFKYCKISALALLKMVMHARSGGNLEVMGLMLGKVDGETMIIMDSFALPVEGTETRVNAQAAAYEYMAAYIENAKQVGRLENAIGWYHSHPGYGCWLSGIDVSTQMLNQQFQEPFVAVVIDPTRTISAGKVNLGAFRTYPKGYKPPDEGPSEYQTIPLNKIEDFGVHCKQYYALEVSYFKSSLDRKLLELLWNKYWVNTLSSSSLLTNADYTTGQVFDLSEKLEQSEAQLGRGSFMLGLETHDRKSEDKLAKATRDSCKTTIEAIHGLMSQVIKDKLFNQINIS
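test system = HEK293T-derived human Csn5 enzyme | amount = 0.24 nM Csn5 enzyme, final concentration | medium = Tris/NaCl/DTT buffer, pH 7.5 | schedule = 90 min reaction at room temperature | signal = FP | evaluation = inhibition of Csn5 cleavage, % | compound dosing = single dose of 12.5 µM compound with 0.25% DMSO | probe or stimulus = 10 nM SCFSkp2-Nedd8OG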
HNF4A DNA FP – change in binding of human HNF4 alpha to DNA | P41235 | HNF4a-FITC DNA binding, fluorescence polarization, 1 h | activity change, % at 10 µM | hit rate 0.3% among 360,000; in the data active = activity change above about 30%, passing the limit was not always enough
ATG4B inhibitor – inhibitors of human ATG4B cysteine protease | Q9Y4P1 | ATG4B cleavage of LC3-PLA2, NBD-HPC fluorescence, 1 h | inhibition, % at 8.33 µM | hit rate 0.51% among 340,000 | AID 504462; in the data active = inhibition above about 40%
The depositor's hits bear a star.

For COc1ccc(OC)c(Nc2nc(-c3sc(NC(=O)c4ccccc4)nc3C)cs2)c1 the results were TPT1 inh 36*.
`Cc1ccc(NC(=O)c2cncc(Br)c2)c([N+](=O)[O-])c1` gave TPT1 inh 2, Rpn11 inh -2, SENP1 inh 2, CSN inh -14, HNF4A DNA FP 0 and ATG4B inhibitor 3.
Screening O=[N+]([O-])c1ccc2nc(CCCO)[nH]c2c1 returned TPT1 inh -7, Rpn11 inh 2, SENP1 inh 3, CSN inh -6, HNF4A DNA FP 0 and ATG4B inhibitor -4.
For CCOC(=O)C1=CCC(C(C)(C)C)N(S(=O)(=O)c2ccc(C)cc2)C1 (stereo not given) the results were Rpn11 inh 0, SENP1 inh 0, CSN inh 110* and HNF4A DNA FP -1.
For COc1ccc(NC(=O)C/C(C)=N/NC(=O)c2cnccn2)cc1 the results were TPT1 inh -2, Rpn11 inh 4, SENP1 inh 3, CSN inh 2, HNF4A DNA FP 30* and ATG4B inhibitor -5.
`N#C/C(=C/c1ccc(N2CCCCC2)o1)C(=O)Nc1ccc2ccccc2c1` gave SENP1 inh -24, CSN inh -78, HNF4A DNA FP -84 and ATG4B inhibitor -10.
For O=C(Nc1nc2ccccc2s1)c1ccc(Cl)s1 the results were TPT1 inh 5, Rpn11 inh -6, SENP1 inh 3, CSN inh -2, HNF4A DNA FP -4 and ATG4B inhibitor -4.
`O=C(NC1CCCCC1)C(=O)c1c[nH]c2ccccc12` gave TPT1 inh 1, Rpn11 inh 6, SENP1 inh 0, CSN inh 0, HNF4A DNA FP -2 and ATG4B inhibitor -2.
`CCCn1nc([N+](=O)[O-])c(C(C#N)c2nc3ccccc3o2)c(Cl)c1=O` (stereo not given) gave TPT1 inh 4, Rpn11 inh -4, SENP1 inh 2, CSN inh -16, HNF4A DNA FP -2 and ATG4B inhibitor 84*.
Cc1cc(C)c(C(=O)COC(=O)c2c(C)noc2C)cc1C was read as Rpn11 inh -7, SENP1 inh 0, CSN inh -3, HNF4A DNA FP 2 and ATG4B inhibitor 6.
For O=C(CN1C(=O)c2cccc3cccc1c23)NC1CCCCC1 the results were TPT1 inh 3, Rpn11 inh -5, SENP1 inh -21, CSN inh 3, HNF4A DNA FP 2 and ATG4B inhibitor -2.
For CCOC(=O)C(=Cc1ccc(-c2ccsc2C(=O)OC)o1)C(=O)OCC the results were TPT1 inh 1, Rpn11 inh 7, SENP1 inh -7, CSN inh 118*, HNF4A DNA FP 5 and ATG4B inhibitor 1.
Screening CS(=O)(=O)N(CC(=O)N1CCOCC1)c1cccc(Cl)c1 returned Rpn11 inh -10, SENP1 inh 3, CSN inh 90* and HNF4A DNA FP 5.
`CCSC1=N/C(=C\c2ccc(-c3ccccc3[N+](=O)[O-])o2)C(=O)S1` gave TPT1 inh -34, Rpn11 inh -142, SENP1 inh -20, CSN inh -47, HNF4A DNA FP -18 and ATG4B inhibitor -8.
For O=c1[nH]nnc2c1cnn2-c1ccccc1 the results were Rpn11 inh -1, SENP1 inh 0, CSN inh 1, HNF4A DNA FP 2 and ATG4B inhibitor -1.
COc1ccc(CN2CC[C@@H]3CN(C(C)=O)[C@H](c4ccccc4Br)C[C@@H]32)cc1 was read as Rpn11 inh 6, SENP1 inh -13, CSN inh 161* and HNF4A DNA FP 1.
Screening Cc1cccc2cc3c(N)c(C(=O)N4CCOCC4)sc3nc12 returned TPT1 inh 1, Rpn11 inh 14, SENP1 inh 42*, CSN inh 1, HNF4A DNA FP 2 and ATG4B inhibitor 5.
Screening CCCNC(=O)CN1CCN(c2cc3ccccc3c(Cl)n2)CC1 returned TPT1 inh 1, Rpn11 inh -1, SENP1 inh -8, CSN inh 100*, HNF4A DNA FP -5 and ATG4B inhibitor -2.
For CCOC(=O)c1c(NC(=O)Cc2ccccc2)sc2c1CCN(C)C2 the results were TPT1 inh 0, Rpn11 inh -2, SENP1 inh -81, CSN inh 2, HNF4A DNA FP -3 and ATG4B inhibitor 8.
Screening O=C(O)c1cc(=S)nc[nH]1 returned Rpn11 inh 2, SENP1 inh 1, CSN inh -3, HNF4A DNA FP 4 and ATG4B inhibitor 5.
Cc1ccc(-n2nc3c(c2NC(=O)c2c(-c4ccccc4Cl)noc2C)CSC3)cc1 was read as TPT1 inh -3 and ATG4B inhibitor 43*.
For CC(=O)c1ccc(NC(=O)c2cccc(N3C(=O)c4ccccc4C3=O)c2)cc1 the results were TPT1 inh 1, Rpn11 inh 59*, SENP1 inh 2, CSN inh 132, HNF4A DNA FP 165 and ATG4B inhibitor 4.
Screening O=C(O)CCC(=O)Nc1cccc(C(=O)Nc2ccc(Br)cc2)c1 returned TPT1 inh 3, Rpn11 inh -2, SENP1 inh 0, CSN inh -4, HNF4A DNA FP 80* and ATG4B inhibitor -4.
For CCCCCC[n+]1c(-c2ccccc2)csc1Nc1ccccc1 the results were TPT1 inh 1, Rpn11 inh -5, SENP1 inh 0, CSN inh -9, HNF4A DNA FP 3 and ATG4B inhibitor -2.
`CN(Cc1ccc(Cl)s1)C(=O)CSc1nnc(C2CC2)n1C1CC1` gave Rpn11 inh -7, SENP1 inh 2, CSN inh -1, HNF4A DNA FP 3 and ATG4B inhibitor 3.
Screening O=C(NC1CC(=O)N(c2cccc(F)c2)C1)N1CCN(C(=O)c2ccco2)CC1 (stereo not given) returned TPT1 inh 0, Rpn11 inh 6, SENP1 inh 1, CSN inh 3, HNF4A DNA FP 3 and ATG4B inhibitor 1.
CCCC1=[N+](CC(C)=O)CCn2c(C)ccc21 was read as TPT1 inh -3, Rpn11 inh -6, SENP1 inh -13, CSN inh 0, HNF4A DNA FP 0 and ATG4B inhibitor 1.
`Cn1cc(/C=C2\SC(=S)N(NC(=O)c3cccc(Cl)c3)C2=O)c2ccccc21` gave SENP1 inh -33, CSN inh 10, HNF4A DNA FP -26 and ATG4B inhibitor 4.
Screening COc1cccc(/C=N/NC(=O)C(=O)Nc2ccccc2OC(F)(F)C(F)F)c1O returned TPT1 inh 2, Rpn11 inh 9, SENP1 inh 35*, CSN inh -6, HNF4A DNA FP 3 and ATG4B inhibitor 9.

Screening data (PubChem BioAssay)
